Article PMC7670640 (Pharmacology Research & Perspectives, 2020)

Tests used:
[1] = Multiple ascending dose part; assay type: in vivo, human
How it was run: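 Healthy men, double-blind, randomized 6 active:2 placebo per cohort. Oral test compound or placebo once daily for 14 days, each dose after a moderate-fat meal (~600 calories, ~30% from fat). An expansion cohort (24 planned) assessed GI tolerability. Monitoring covered AEs, physical exams, vital signs, ECGs, clinical labs, suicidal risk, and GI and hepatobiliary abnormalities. AEs were MedDRA 21.0-coded and summarized descriptively.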

[2] = Multiple ascending dose part; assay type: in vivo, human; details: for AUC / Cmax / Tmax: human, plasma, oral, multiple‐dose; for AUC: AUC0‐24, geometric mean (%CVb); for Cmax: geometric mean (%CVb); for Tmax: median (range)
HIV‐1 subtypes = experiment: Inhibition across HIV‐1 subtypes; details: background statement, no reference given
[3] = Lowest observed adverse effect level in dogs; assay type: in vivo
[4] = 50 mg once daily for 14 days (N = 6)
[5] = 100 mg once daily for 14 days (N = 6)
[6] = 200 mg once daily for 14 days (N = 25; cohort 5 and expansion cohort)
[7] = 320 mg once daily for 14 days (N = 7)
[8] = Part 2, across 58 participants (GSK3640254 n = 44 or placebo n = 14)

C=C(C)[C@@H]1CC[C@]2(NCCN3CCS(=O)(=O)CC3)CC[C@]3(C)[C@H](CC[C@@H]4[C@@]5(C)CC=C(C6=CC[C@@](CF)(C(=O)O)CC6)C(C)(C)[C@@H]5CC[C@]43C)[C@@H]12 [GSK3640254]
Adverse event: Abdominal distension [1, 4]: 0 n (%)
Adverse event: Abdominal pain [1, 4]: 1 (17) n (%)
Adverse event: Abnormal dreams [1, 4]: 0 n (%)
Adverse event: Agitation [1, 4]: 0 n (%)
Adverse event: Any event [1, 4]: 4 (67) n (%)
Adverse event: Arthropod bite [1, 4]: 0 n (%)
Adverse event: Back pain [1, 4]: 0 n (%)
Adverse event: Catheter‐site bruise [1, 4]: 0 n (%)
Adverse event: Catheter‐site pain [1, 4]: 0 n (%)
Adverse event: Constipation [1, 4]: 0 n (%)
Adverse event: Contact dermatitis [1, 4]: 1 (17) n (%)
Adverse event: Contusion [1, 4]: 1 (17) n (%)
Adverse event: Disturbance in attention [1, 4]: 0 n (%)
Adverse event: Dizziness [1, 4]: 1 (17) n (%)
Adverse event: Dry skin [1, 4]: 0 n (%)
Adverse event: Fatigue [1, 4]: 2 (33) n (%)
Adverse event: Gastrointestinal disorders [1, 4]: 2 (33) n (%)
Adverse event: Headache [1, 4]: 3 (50) n (%)
Adverse event: Lethargy [1, 4]: 0 n (%)
Adverse event: Musculoskeletal stiffness [1, 4]: 1 (17) n (%)
Adverse event: Nausea [1, 4]: 0 n (%)
Adverse event: Oropharyngeal pain [1, 4]: 0 n (%)
Adverse event: Rash [1, 4]: 0 n (%)
Adverse event: Somnolence [1, 4]: 1 (17) n (%)
Adverse event: Vessel puncture site bruise [1, 4]: 0 n (%)
Adverse event: Abdominal distension [1, 5]: 0 n (%)
Adverse event: Abdominal pain [1, 5]: 0 n (%)
Adverse event: Abnormal dreams [1, 5]: 0 n (%)
Adverse event: Agitation [1, 5]: 1 (17) n (%)
Adverse event: Any event [1, 5]: 5 (83) n (%)
Adverse event: Arthropod bite [1, 5]: 0 n (%)
Adverse event: Back pain [1, 5]: 1 (17) n (%)
Adverse event: Catheter‐site bruise [1, 5]: 1 (17) n (%)
Adverse event: Catheter‐site pain [1, 5]: 0 n (%)
Adverse event: Constipation [1, 5]: 0 n (%)
Adverse event: Contact dermatitis [1, 5]: 0 n (%)
Adverse event: Contusion [1, 5]: 1 (17) n (%)
Adverse event: Disturbance in attention [1, 5]: 0 n (%)
Adverse event: Dizziness [1, 5]: 2 (33) n (%)
Adverse event: Dry skin [1, 5]: 0 n (%)
Adverse event: Fatigue [1, 5]: 1 (17) n (%)
Adverse event: Gastrointestinal disorders [1, 5]: 0 n (%)
Adverse event: Headache [1, 5]: 1 (17) n (%)
Adverse event: Lethargy [1, 5]: 0 n (%)
Adverse event: Musculoskeletal stiffness [1, 5]: 0 n (%)
Adverse event: Nausea [1, 5]: 0 n (%)
Adverse event: Oropharyngeal pain [1, 5]: 0 n (%)
Adverse event: Rash [1, 5]: 0 n (%)
Adverse event: Somnolence [1, 5]: 0 n (%)
Adverse event: Vessel puncture site bruise [1, 5]: 0 n (%)
Adverse event: Abdominal distension [1, 6]: 1 (4) n (%)
Adverse event: Abdominal pain [1, 6]: 1 (4) n (%)
Adverse event: Abnormal dreams [1, 6]: 2 (8) n (%)
Adverse event: Agitation [1, 6]: 1 (4) n (%)
Adverse event: Any event [1, 6]: 19 (76) n (%)
Adverse event: Arthropod bite [1, 6]: 0 n (%)
Adverse event: Back pain [1, 6]: 2 (8) n (%)
Adverse event: Catheter‐site bruise [1, 6]: 1 (4) n (%)
Adverse event: Catheter‐site pain [1, 6]: 0 n (%)
Adverse event: Constipation [1, 6]: 2 (8) n (%)
Adverse event: Contact dermatitis [1, 6]: 7 (28) n (%)
Adverse event: Contusion [1, 6]: 3 (12) n (%)
Adverse event: Disturbance in attention [1, 6]: 1 (4) n (%)
Adverse event: Dizziness [1, 6]: 2 (8) n (%)
Adverse event: Dry skin [1, 6]: 0 n (%)
Adverse event: Fatigue [1, 6]: 1 (4) n (%)
Adverse event: Gastrointestinal disorders [1, 6]: 6 (24) n (%)
Adverse event: Headache [1, 6]: 3 (12) n (%)
Adverse event: Lethargy [1, 6]: 1 (4) n (%)
Adverse event: Musculoskeletal stiffness [1, 6]: 1 (4) n (%)
Adverse event: Nausea [1, 6]: 1 (4) n (%)
Adverse event: Oropharyngeal pain [1, 6]: 1 (4) n (%)
Adverse event: Rash [1, 6]: 1 (4) n (%)
Adverse event: Somnolence [1, 6]: 0 n (%)
Adverse event: Vessel puncture site bruise [1, 6]: 1 (4) n (%)
Adverse event: Abdominal distension [1, 7]: 0 n (%)
Adverse event: Abdominal pain [1, 7]: 0 n (%)
Adverse event: Abnormal dreams [1, 7]: 0 n (%)
Adverse event: Agitation [1, 7]: 0 n (%)
Adverse event: Any event [1, 7]: 6 (86) n (%)
Adverse event: Arthropod bite [1, 7]: 2 (29) n (%)
Adverse event: Back pain [1, 7]: 0 n (%)
Adverse event: Catheter‐site bruise [1, 7]: 0 n (%)
Adverse event: Catheter‐site pain [1, 7]: 1 (14) n (%)
Adverse event: Constipation [1, 7]: 0 n (%)
Adverse event: Contact dermatitis [1, 7]: 0 n (%)
Adverse event: Contusion [1, 7]: 0 n (%)
Adverse event: Disturbance in attention [1, 7]: 0 n (%)
Adverse event: Dizziness [1, 7]: 1 (14) n (%)
Adverse event: Dry skin [1, 7]: 1 (14) n (%)
Adverse event: Fatigue [1, 7]: 0 n (%)
Adverse event: Gastrointestinal disorders [1, 7]: 2 (29) n (%)
Adverse event: Headache [1, 7]: 2 (29) n (%)
Adverse event: Lethargy [1, 7]: 1 (14) n (%)
Adverse event: Musculoskeletal stiffness [1, 7]: 0 n (%)
Adverse event: Nausea [1, 7]: 1 (14) n (%)
Adverse event: Oropharyngeal pain [1, 7]: 1 (14) n (%)
Adverse event: Rash [1, 7]: 0 n (%)
Adverse event: Somnolence [1, 7]: 1 (14) n (%)
Adverse event: Vessel puncture site bruise [1, 7]: 0 n (%)
participants reporting palpitations ([1]; Part 2, 200‐mg + expansion cohort, one participant, mild, unrelated to study drug): 2%
most common AEs: contact dermatitis [1, 8]: 13.8%
most common AEs: dizziness [1, 8]: 12.1%
most common AEs: headache [1, 8]: 25.9%
participants discontinued because of grade 1 maculopapular rash ([1]; expansion cohort, one participant): 2%
AUC ([2]; 50 mg, Day 1, 50 mg, N = 6): 2860 ng·h/mL
Cmax ([2]; 50 mg, Day 1, 50 mg, N = 6): 215 ng/mL
Tmax ([2]; 50 mg, Day 1, 50 mg, N = 6): 3.8 h
AUC ([2]; 100 mg, Day 1, 100 mg, N = 6): 6800 ng·h/mL
Cmax ([2]; 100 mg, Day 1, 100 mg, N = 6): 536 ng/mL
Tmax ([2]; 100 mg, Day 1, 100 mg, N = 6): 4.3 h
AUC ([2]; 320 mg, Day 1, 320 mg, N = 7): 13500 ng·h/mL
Cmax ([2]; 320 mg, Day 1, 320 mg, N = 7): 1040 ng/mL
Tmax ([2]; 320 mg, Day 1, 320 mg, N = 7): 4 h
increase in exposure upon repeat dosing ([2]; in vivo): two‐ to three‐fold
dose‐proportionality of Cmax and AUC ([2]; multiple‐dose administration 50‐320 mg): trend toward less than dose‐proportional increases in exposure
time to steady state ([2]; repeat once‐daily dosing): ≤ 8 days
attainment of steady state (slope of trough concentration vs time close to zero) ([2]; trough concentrations from all participants): ≤ 8 days
inhibition across HIV‐1 subtypes (HIV‐1 subtypes): broad‐spectrum inhibition across various HIV‐1 subtypes
maximum recommended starting dose [MRSD] based on lowest observed adverse effect level in dogs ([3]; calculated from dog level of 1 mg/kg): approximately 3.2 mg
lowest observed adverse effect level ([3]; dogs, absence of a NOAEL in dogs): 1 mg/kg
